Screening data (PubChem)
MC4R antag cAMP – blocks human MC4R cAMP signaling | P32245 | MC4R-expressing cells, MTII-stimulated cAMP, LANCE TR-FRET | inhibition, % at 6.5 µM | actives 0.48% (n = 360,000) | AID 540295;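 active = inhibition above its plate's cutoff, the mean of tested wells on that plate plus 3 SD, cut at about 29% in these data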;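 note: 0% = Melanotan II alone and 100% = Melanotan II plus saturating MCL0020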
Target sequence (P32245 whole entry, looked up): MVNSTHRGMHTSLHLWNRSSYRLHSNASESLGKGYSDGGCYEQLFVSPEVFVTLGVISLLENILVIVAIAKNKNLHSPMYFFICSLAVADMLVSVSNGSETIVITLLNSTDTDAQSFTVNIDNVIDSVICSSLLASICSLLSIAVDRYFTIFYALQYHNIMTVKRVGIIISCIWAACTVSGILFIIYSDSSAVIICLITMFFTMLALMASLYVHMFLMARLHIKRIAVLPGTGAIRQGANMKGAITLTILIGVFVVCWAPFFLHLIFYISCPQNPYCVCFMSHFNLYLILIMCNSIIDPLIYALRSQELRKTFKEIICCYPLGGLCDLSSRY
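Assay system: human MC4R-expressing U2OS cells; reagent: Melanotan II stimulation of cells; dosing: 6.5 µM single dose; timing: compound 30 min, challenge 1 h, detection 1 h; signal: TR-FRET cAMP assay; replicates: one well per compound, no replicates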
TbMetRS inhib – blocks T. brucei methionyl-tRNA synthetase activity; purified T. brucei MetRS, ATP depletion, Kinase-Glo luminescence; inhibition, % at 11.9 µM; actives 0.4% (n = 360,000); AID 624268;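 active = inhibition above a per-plate cutoff of the control wells' mean inhibition plus 3 SD, cut at about 5.5% in these data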;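 note: 0% = DMSO wells median and 100% = median of wells with control inhibitor compound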
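technique = Kinase-Glo luminescence, ATP depletion format | system = purified MetRS (methionyl-tRNA synthetase) enzyme from Trypanosoma brucei | timing = 15 min preincubation, 2 h reaction, all 25 °C | evaluation = percent inhibition versus plate control medians | dosing = single dose, 11.9 µM final nominal, 0.9% final DMSO | also added = substrates ATP, L-methionine and bulk Escherichia coli tRNA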
TAG inh – inhibitors of triacylglycerol accumulation. H9c2 cells, Nile Red lipid (TAG) fluorescence; cells loaded with 200 µM oleic acid. actives 0.66% (n = 230,000). inhibition, % at 12.5 µM;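 active = pattern-corrected inhibition of lipid staining of at least 50% with the nuclear-stain viability signal not falling by more than 50%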;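 note: 0% = DMSO wells and 100% = triacsin C control wells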
aDG glyco up – alpha-DG glycosylation activation | Pro5-aDG cells, alpha-DG glycosylation AlphaScreen (IIH6); 0% Pro5, 100% B10-LARGE cell signal | AID 624168 | actives 0.22% (n = 360,000) | activation, % at 10 µM;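 active = activation of at least 8% versus controls, or a plate z-score of at least 8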;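 note: Pro5 are CHO cells carrying HIG-tagged alpha-DG that lacks glycosylation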
MC4R barr agon – agonists of human melanocortin 4 receptor (MC4R) beta-arrestin | P32245 | U2OS MC4R beta-arrestin complementation, luminescence; percent of melanotan II response, DMSO zero | activation, % at 8.9 µM | actives 0.98% (n = 360,000) | AID 540308;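 active = activation above a per-plate cutoff, the mean activation of sample wells on that plate plus 3 SD, cut at about 8% in these data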
NTR1 ag – NTR1 (human) agonism; activation, % at 20 µM; AID 493036; actives 0.17% (n = 330,000); P30989; NTR1-U2OS beta-arrestin-GFP spot imaging, agonist mode;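 active = activation at or above 40% of the spot to cytoplasm intensity ratio, with at least 20 cells analyzed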;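 note: 0% = DMSO without peptide and 100% = 100 nM NTR1 peptide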
TbMetRS confirm – confirmation of Trypanosoma brucei MetRS inhibitors; shares compounds with TbMetRS inhib; T. brucei MetRS enzyme, luminescence (ATP depletion); inhibition, % at 11.9 µM; actives 93% (n = 1,400); in the data active = inhibition above about 7%
Jurkat cytotox – kills Jurkat cells in T. brucei MetRS counterscreen; shares compounds with TbMetRS inhib; Jurkat cells viability, ATP luminescence; inhibition, % at 8.3 µM; actives 12% (n = 1,400); in the data active = inhibition above about 15%;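 note: 0% = vehicle and 100% = reference inhibitor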
TbMetRS FP orth – inhibits T. brucei methionyl tRNA synthetase in orthogonal FP test; inhibition, % at 11.9 µM; shares compounds with TbMetRS inhib; AID 651607; actives 44% (n = 1,400); purified T. brucei MetRS, fluorescence polarization; in the data active = inhibition above about 17%;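 note: 0% = vehicle wells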
An asterisk follows results filed as active; . = no result given. Sampled rows, rich in hits. Any-hit rate of the full collection: about 2.4%.

SMILES	MC4R antag cAMP	TbMetRS inhib	TAG inh	aDG glyco up	MC4R barr agon	NTR1 ag	TbMetRS confirm	Jurkat cytotox	TbMetRS FP orth
Cc1ccccc1C[n+]1cccc2ccccc21	1	0	-27	0	-2	1	.	.	.
COc1ccc(S(=O)(=O)N2CCC[C@H]2C(=O)N2CCC[C@H]2C(=O)N(C)Cc2ccccc2)cc1C	.	0	.	0	.	.	.	.	.
COc1ccc(NC(=O)Nc2ccc(OC)cc2)cc1	-1	-1	7	0	2	0	.	.	.
COC(=O)[C@@]12C[C@@H](CC(=O)NCCc3ccccc3OC)C(=O)N(Cc3ccccc3)C1=CCC(C)(C)C2	.	0	.	0	.	.	.	.	.
CC1(C(=O)Nc2ccc3c(c2)OCCO3)CCC(=O)N1CCc1c[nH]c2ccccc12 (configuration not stated)	.	-1	.	0	.	.	.	.	.
Cc1cc(C(=O)N2CCCC(C)(C(=O)NS(=O)(=O)C3CC3)C2)n(C(C)(C)C)n1 (configuration not stated)	2	0	4	0	0	.	.	.	.
Cc1csc(N2CCCC2c2nc3cc(Cl)c(N4CCCCC4)cc3n2CCOCCO)n1 (configuration not stated)	-4	1	16	0	-1	2	.	.	.
O=C(CSc1nc2ccc(Cl)cc2[nH]1)N1CCN(C(=O)c2ccco2)CC1	2	12*	.	0	-1	1	14*	17*	12
Cc1c(N)cccc1-n1cnnn1	18	0	0	1	-2	-1	.	.	.
CCOC(=O)C1=C(CC)Nc2ccccc2N=C1NC(=O)Nc1ccc(Cl)c(Cl)c1	-4	37*	13	0	1	6	97*	17*	117*
Cc1cc(Cl)ccc1OCc1nnc2n1CCCCC2	-3	9.4*	4	1	-1	1	20*	0	9
O=C(CNC(=O)c1ccc(Br)cc1)N/N=C/c1ccc[nH]1	10	23*	3	0	2	1	47*	10	22*
COc1cccc(CC(Cc2nc3ccccc3[nH]2)c2nc3ccccc3[nH]2)c1 (configuration not stated)	18	9.3*	-9	0	4	1	12*	5	5
O=C(Nc1ccc2c(c1)OCCO2)C(c1ccccc1)n1c(=O)c(-c2ccco2)nc2ccccc21 (configuration not stated)	.	-1	.	0	.	.	.	.	.
OC(c1cc(F)cc(Cl)c1)c1ncc(-c2ccc3ccccc3c2)[nH]1 (configuration not stated)	0	76*	-18	0	2	.	92*	9	75*
CNC(=S)NNC(=O)c1ccc(=O)n(Cc2cccc(C(F)(F)F)c2)c1	12	6.1*	.	0	-1	0	13*	-2	3
NNC(=O)CSc1nc(-c2ccccc2)cn1-c1ccccc1	14	7.2*	-2	0	0	0	3	-2	1
NC(=O)COc1ccc2cc(-c3ccccc3)c(=O)oc2c1	8	0	.	0	-1	-1	.	.	.
O=C1C2Sc3[nH]c(=O)sc3C(c3cc([N+](=O)[O-])ccc3O)C2C(=O)N1c1ccccc1 (configuration not stated)	11	16*	-7	0	-1	-1	19*	0	12
Cc1ccccc1OCC(=O)NC(=S)Nc1ccc(Br)c(C)n1	7	0	.	0	0	0	.	.	.
Cc1[nH]c2ccc(F)cc2c(=O)c1SC(F)(F)C(F)C(F)(F)F (configuration not stated)	11	13*	-16	0	-2	0	20*	2	7
O=C(CCC(=O)Nc1cccc([N+](=O)[O-])c1)N/N=C/c1cccs1	1	44*	14	0	-1	-1	69*	7	48*
NC(=O)CCC(C(=O)O)N1C(=O)C2C3CCC(C3)C2C1=O (configuration not stated)	14	0	0	0	-1	.	.	.	.
